Assay results as given in ChEMBL document CHEMBL4477213, “Discovery and Optimization of Quinazolinone-pyrrolopyrrolones as Potent and Orally Bioavailable Pan-Pim Kinase Inhibitors” (J Med Chem, 2016).
≈ marks a conversion by molar mass, not a printed value.

Tests used:
KMS-12-BM [1] = experiment: Antitumor activity against human KMS-12-BM cells xenografted in SCID-bg mouse assessed as tumor growth inhibition at 25 mg/kg, po qd measured twice per week; assay type: functional; conditions: read-out: TGI
KMS-12-BM [2] = experiment: Antitumor activity against human KMS-12-BM cells xenografted in SCID-bg mouse assessed as tumor growth inhibition at 10 mg/kg, po qd measured twice per week; assay type: functional; conditions: read-out: TGI
[3] = Oral bioavailability in dog; assay type: ADME, organism-based, Canis lupus familiaris; conditions: in vivo
Mus musculus [4] = experiment: In vivo inhibition of pan Pim in SCID-bg mouse xenografted with human KMS-12-BM cells assessed as phosphorylation of BAD peptide at Serine 112 residue at 25 mg/kg, po qd measured at 1 hr post dose relative to control; assay type: functional; parameters: scale not given: the % may be the effect or the level left
Mus musculus [5] = experiment: In vivo inhibition of pan Pim in SCID-bg mouse xenografted with human KMS-12-BM cells assessed as plasma concentration required for reduction of BAD peptide phosphorylation at Serine 112 residue at 10 to 100 mg/kg, po qd measured after 1 to 24 hrs post dose; assay type: functional, organism-based
[6] = Volume of distribution at steady state in dog at 0.3 mg/kg, iv; assay type: ADME, organism-based, Canis lupus familiaris; conditions: in vivo, read-out: Vdss
[7] = Aqueous solubility of the compound in PBS at pH 7.4 after 1 hr by LC/MS analysis; assay type: physicochemical
Method in brief: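 The compound was dried down from DMSO and taken up in 1x PBS (pH 7.4) or FaSIF (pH 6.8). Samples were shaken 1 h, equilibrated at RT for 72 h, then centrifuged.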

C[C@H]1NC(=O)c2cc(-c3cccc4c(=O)n(C)c(NC(C)(C)C)nc34)[nH]c21
inhibition in vivo at 25 mg/kg (KMS-12-BM [1]): 65%
inhibition in vivo at 10 mg/kg (KMS-12-BM [2]): 30%
bioavailability [3]: 44%
Activity (Mus musculus [4]): 60%
EC50 (Mus musculus [5]): 254 nM
Vd [6]: 1 L/kg
solubility at 1 h [7]: 60 µM (≈ 21.9 µg/mL)
